# Activity calls are given as the source filed them.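 Rule for the calls, unless noted: active = Her2 level under about 52% in both replicate screens, with viability over 70% of control (limit read from the data); inconclusive = Her2 under the limit in one screen only, or viability under 70%; inactive = Her2 level above the set limit.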
# Legend:
# [1] = reducers of endogenous Her2 protein level, primary screen, SKBR3 breast tumor cells, AlphaScreen, ATP viability (AID 461); conditions: 18-24 h, measured here: SKBR3 viability, ATP luminescence, at 10 µM;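 for Her2 level: lower value means less Her2 protein in the cells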;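 for viability: percent of carrier control wells set as 100% viability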
# [2] = target: Receptor tyrosine-protein kinase erbB-2 (Homo sapiens) (UniProt P04626); experiment: as above; conditions: 18-24 h, at 10 µM, stronger effect = lower value
# Receptor tyrosine-protein kinase erbB-2 (Homo sapiens), sequence (P04626 whole entry, looked up): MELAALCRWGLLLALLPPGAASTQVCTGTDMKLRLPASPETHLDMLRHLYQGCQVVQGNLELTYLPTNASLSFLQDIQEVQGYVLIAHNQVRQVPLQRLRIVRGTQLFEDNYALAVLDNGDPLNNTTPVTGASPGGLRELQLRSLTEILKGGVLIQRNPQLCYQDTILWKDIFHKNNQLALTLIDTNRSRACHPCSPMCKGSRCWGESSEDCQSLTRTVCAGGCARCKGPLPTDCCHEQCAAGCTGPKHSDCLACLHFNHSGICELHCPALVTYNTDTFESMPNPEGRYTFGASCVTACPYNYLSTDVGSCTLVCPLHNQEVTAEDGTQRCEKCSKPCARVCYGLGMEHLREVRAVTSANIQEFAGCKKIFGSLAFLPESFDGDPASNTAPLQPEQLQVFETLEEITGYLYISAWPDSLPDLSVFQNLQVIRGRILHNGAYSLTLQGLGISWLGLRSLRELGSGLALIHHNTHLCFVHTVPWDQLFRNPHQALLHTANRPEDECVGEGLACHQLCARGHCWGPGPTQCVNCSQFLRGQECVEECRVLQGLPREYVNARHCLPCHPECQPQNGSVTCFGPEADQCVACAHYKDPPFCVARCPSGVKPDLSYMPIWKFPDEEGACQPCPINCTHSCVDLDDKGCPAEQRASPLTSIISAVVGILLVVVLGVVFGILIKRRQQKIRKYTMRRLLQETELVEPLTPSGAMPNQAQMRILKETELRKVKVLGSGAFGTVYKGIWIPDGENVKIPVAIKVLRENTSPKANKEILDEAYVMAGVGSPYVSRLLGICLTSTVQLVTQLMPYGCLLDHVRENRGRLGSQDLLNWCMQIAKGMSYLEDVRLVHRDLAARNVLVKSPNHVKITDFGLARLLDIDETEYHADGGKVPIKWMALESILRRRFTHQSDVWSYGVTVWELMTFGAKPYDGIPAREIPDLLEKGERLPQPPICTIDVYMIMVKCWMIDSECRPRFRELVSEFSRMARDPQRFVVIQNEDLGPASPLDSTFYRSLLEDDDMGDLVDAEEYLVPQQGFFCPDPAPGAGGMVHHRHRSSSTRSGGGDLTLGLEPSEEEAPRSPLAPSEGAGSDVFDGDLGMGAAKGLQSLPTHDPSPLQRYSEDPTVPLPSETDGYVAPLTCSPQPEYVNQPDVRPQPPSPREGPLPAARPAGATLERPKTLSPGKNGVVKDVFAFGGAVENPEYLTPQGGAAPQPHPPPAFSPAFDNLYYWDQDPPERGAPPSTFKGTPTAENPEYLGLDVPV
# [3] = SK-BR-3 cell growth inhibitors, pilot screen, 24 h, human (AID 572;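 active = viability at or below 10% of carrier control in both of two separate runs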;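 note: compound exposure lasted between 18 and 24 h rather than exactly 24 h; 100% = carrier-treated control wells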); conditions: SK-BR-3 viability, CellTiter-Glo luminescence, at 10 µM, stronger effect = lower value
# [4] = growth inhibitors of H69AR lung tumor, primary screen, human, duplicate replicates (AID 580;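 active = viability at or under a set limit in both replicates, limit being median viability minus 3 SD, cut at about 48% in these data, passing the limit was not always enough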;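 note: 100% = mean luminescence of untreated wells and 0% = no signal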); conditions: H69AR lung tumor cells viability, ATP luminescence, 72 h; at 10 µM; stronger effect = lower value
# [5] = reversal of MRP1-mediated doxorubicin resistance, pilot screen, H69AR cells, doxorubicin co-treatment (AID 601;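 active = viability loss from added drug above about 55%, and viability with drug at most 40%, in both replicates, limit read from the data, passing the limit was not always enough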); conditions: CellTiter-Glo, 72 h, at 10 µM; for differential viability (reversal): stronger effect = higher value
# [6] = 384-well plate pilot, post-Golgi transport modulator project, inhibition of yeast transport mutant growth (AID 636; in the data active = inhibition above about 31%); conditions: absorbance 615 nm, about 18 h, stronger effect = higher value
# [7] = growth suppression of yeast trafficking mutant, preliminary HTS, modulators of trafficking downstream of Golgi apparatus project, 1536-format plate, OD 615 nm (AID 637; in the data active = inhibition above about 30%); conditions: yeast transport mutant growth, absorbance 615 nm, 18 h; stronger effect = higher value
# [8] = HUVEC growth inhibition – cell-based, human, primary screen (AID 575;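 active = viability at or below 30% in both replicate assays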;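 note: 100% = median of untreated cell wells with 0.1% DMSO on each plate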); conditions: HUVEC proliferation, CellTiter-Glo luminescence, 72 h; at 10 µM; stronger effect = lower value
# How it was run: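 System: primary human umbilical vein endothelial cells; Quantity: 1250 endothelial cells in each well; Buffer or medium: supplemented EBM, 2% fetal bovine serum; Doses: one dose, 10 µM final, 0.1% DMSO; Incubation: 72 h compound incubation; Technique: ATP-based CellTiter-Glo luminescent read; Evaluation: percent of median DMSO-control luminescence; Controls: vehicle and MePR control wells.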
# [9] = H69AR cells + 2 uM doxorubicin, measured here: viability with 2 uM doxorubicin, stronger effect = lower value
# [10] = H69AR cells, compound alone cytotoxicity
Structure (SMILES),viability [1],Her2 level [2],viability [3],viability [4],differential viability (reversal) ([5]; H69AR cells + 2 uM doxorubicin),"viability [5, 9]","viability [5, 10]",inhibition [6],inhibition [7],viability [8]
Cc1cccc(Nc2ncc3c(n2)CC(c2ccco2)CC3=O)c1 (centres undefined),81.5%,83% (inactive),81.5% (inactive),75.5% (inactive),-2.41% (inactive),77.9%,75.5%,0.26% (inactive),4.17% (inactive),–
COc1cccc(-c2cc3nc4c(c(N5CCC6(CC5)OCCO6)n3n2)CCCC4)c1,124%,67.5% (inactive),124% (inactive),58.5% (inactive),-3.45% (inactive),61.9%,58.5%,35.3% (active),21.6% (inactive),–
O=C(CC(=O)c1cc(Cl)ccc1O)c1ccccc1,131%,89% (inactive),131% (inactive),11.4% (active),-9.6% (inactive),21%,11.4%,94.7% (active),61.3% (active),–
COc1ccc(CC(=O)NCc2cccs2)cc1,90%,103% (inactive),90% (inactive),–,-17.3% (inactive),77.9%,60.5%,-4% (inactive),-8.03% (inactive),60.6% (inactive)
Cc1ccc(/C=c2\s/c(=C(/C#N)C(=O)N3CCCC3)n(Cc3ccco3)c2=O)s1,87.5%,79% (inactive),87.5% (inactive),–,15.8% (inactive),28.1%,43.9%,-1.95% (inactive),1.9% (inactive),59.3% (inactive)
Cc1c(NC(=O)c2ccc(=O)oc2)c(=O)n(-c2ccccc2)n1C,96.5%,89% (inactive),96.5% (inactive),–,-18.7% (inactive),67.2%,48.5%,-4.8% (inactive),-0.32% (inactive),90.9% (inactive)
CCOC(=O)N1CCC(NC(=O)c2ccc3nc(N4CCOCC4)sc3c2)CC1,102%,105% (inactive),102% (inactive),97.1% (inactive),-2.62% (inactive),99.7%,97.1%,-4.74% (inactive),-0.32% (inactive),–
CCOC(=O)c1ccccc1NC(=O)c1c(O)c2ccccc2n(CC)c1=O,89%,90% (inactive),89% (inactive),71.3% (inactive),-11.1% (inactive),82.3%,71.3%,-6.85% (inactive),0.16% (inactive),–
CCOC(=O)c1cc2sc(C)cc2n1CC(=O)NCc1ccc(F)cc1,65%,73% (inactive),65% (inactive),69.4% (inactive),17.1% (inactive),52.3%,69.4%,-6.32% (inactive),-3% (inactive),–
Cc1cc(O)c(-c2cc(C(=O)Nc3ccc(S(=O)(=O)N4CCOCC4)cc3)[nH]n2)cc1C,120%,41% (active),120% (inactive),37.6% (active),-21.6% (inactive),59.2%,37.6%,-5.14% (inactive),-5.08% (inactive),–
O=C(Cn1nc(-c2ccc(Cl)cc2)ccc1=O)NCCCN1CCN(Cc2ccccc2)CC1,75%,106% (inactive),75% (inactive),90.1% (inactive),-3.28% (inactive),93.4%,90.1%,-0.26% (inactive),-3.55% (inactive),–
CCOC(=O)c1cnn(-c2sc(C(=O)OCC)c(C)c2C(=O)OCC)c1N,95%,93.5% (inactive),95% (inactive),15.8% (active),-25.8% (inactive),41.6%,15.8%,0.27% (inactive),-4.6% (inactive),–
Cn1c(-c2ccc(C(C)(C)C)cc2)n[nH]c1=S,106%,106% (inactive),106% (inactive),82.1% (inactive),1.74% (inactive),80.4%,82.1%,-4.68% (inactive),-2.13% (inactive),–
c1ccc(CN2CCN(c3ncnc4c3[nH]c3ccccc34)CC2)cc1,121%,47% (active),121% (inactive),60.6% (inactive),-22.6% (inactive),83.2%,60.6%,-6% (inactive),2.1% (inactive),–
CN(C)CC(O)COc1ccc(-c2ccc(C#N)cc2)cc1 (centres undefined),79.5%,109% (inactive),79.5% (inactive),96% (inactive),14.3% (inactive),81.8%,96%,0.27% (inactive),-6.61% (inactive),–
CCOC(=O)C1=C(N)c2ccccc2CC1C(C)C (centres undefined),85.5%,78% (inactive),85.5% (inactive),72% (inactive),-4.15% (inactive),76.1%,72%,-5.34% (inactive),-1.9% (inactive),–

Structure (SMILES),viability [1],Her2 level [2],viability [3],viability [4],differential viability (reversal) ([5]; H69AR cells + 2 uM doxorubicin),"viability [5, 9]","viability [5, 10]",inhibition [6],inhibition [7],viability [8]
COc1cccc(-c2nnc3sc(C4CCCCC4)nn23)c1,83%,53.5% (active),83% (inactive),63.4% (inactive),29.9% (inactive),33.5%,63.4%,-1.58% (inactive),11% (inactive),–
COc1ccc(C)cc1NC(=O)CCC(=O)Nc1ccc2nc(N3CCN(C)CC3)cc(C)c2c1,70.5%,123% (inactive),70.5% (inactive),93.2% (inactive),6.93% (inactive),86.2%,93.2%,3.95% (inactive),-6.17% (inactive),–
COc1cc2c(N3CCOCC3)cc(O)c(CC(=O)Nc3ccccc3)c2cc1OC,90.5%,98.5% (inactive),90.5% (inactive),75.3% (inactive),-14% (inactive),89.3%,75.3%,-5.32% (inactive),-6.89% (inactive),–
COc1ccc(Cn2nnnc2C(c2cccnc2)N2CCN(c3ccc(O)cc3)CC2)cc1 (centres undefined),99.5%,89.5% (inactive),99.5% (inactive),82.5% (inactive),-10.7% (inactive),93.2%,82.5%,-6.4% (inactive),4.19% (inactive),–
CCOC(=O)c1cnn(-c2ncnc3c2cnn3Cc2ccccc2)c1N,99.5%,84.5% (inactive),99.5% (inactive),17.2% (active),-14.3% (inactive),31.5%,17.2%,-5.33% (inactive),-2.58% (inactive),–
COc1ccccc1NC(=O)Cn1nnc(-c2ccccc2NC(=O)c2ccco2)n1,91.5%,72.5% (inactive),91.5% (inactive),6.73% (active),-4.18% (inactive),10.9%,6.73%,-5.41% (inactive),0.66% (inactive),–
O=C(CN1CCC(c2nc3ccccc3s2)CC1)NCc1cccs1,110%,91% (inactive),110% (inactive),85.3% (inactive),-3.33% (inactive),88.6%,85.3%,-0.8% (inactive),6.72% (inactive),–
CCOc1cc(NC(=O)c2ccco2)c(OCC)cc1NC(=O)CCc1ccc(OC)cc1,89%,88% (inactive),89% (inactive),78.7% (inactive),-9.95% (inactive),88.6%,78.7%,2% (inactive),1.31% (inactive),–
COc1ccc(-c2n[nH]c(C)c2-c2ccc(Cl)cc2)c(O)c1OC,83.5%,109% (inactive),83.5% (inactive),23.2% (active),-10.6% (inactive),33.8%,23.2%,-0.92% (inactive),4.26% (inactive),–
CCn1c(SCc2nc(-c3cccs3)no2)nnc1-c1c[nH]c2ccccc12,99%,65.5% (inactive),99% (inactive),78.8% (inactive),4.39% (inactive),74.4%,78.8%,-5.26% (inactive),-5.67% (inactive),–
CCOC(=O)c1cnc(-n2nc(C)cc2C)nc1Nc1ccc(N(C)C)cc1,102%,75.5% (inactive),102% (inactive),37.9% (active),11.6% (inactive),26.3%,37.9%,-6.05% (inactive),-1.13% (inactive),–
O=C(CSc1n[nH]c(-c2ccco2)n1)Nc1sc2c(c1C(=O)Nc1ccccc1)CCCC2,99.5%,99% (inactive),99.5% (inactive),65.9% (inactive),-13% (inactive),78.9%,65.9%,-4.42% (inactive),-10.7% (inactive),–
Oc1c(Cl)cc(Cl)c2c1NCCC2,71.5%,65% (inactive),71.5% (inactive),68.8% (inactive),-11.9% (inactive),80.7%,68.8%,-2.63% (inactive),-2.7% (inactive),–
Oc1ccc(N2CCN(C(c3ccncc3)c3nnnn3C3CCCC3)CC2)cc1 (centres undefined),76%,82.5% (inactive),76% (inactive),91.9% (inactive),4.33% (inactive),87.6%,91.9%,-5.2% (inactive),2.58% (inactive),–
CCC1CCc2c(sc3ncnc(N4CCOCC4)c23)C1 (centres undefined),89.5%,87% (inactive),89.5% (inactive),89.3% (inactive),-14.3% (inactive),104%,89.3%,-5.14% (inactive),-0.16% (inactive),–

# Source: PubChem BioAssay
